From ChEMBL document CHEMBL1649446, “Comparative antipneumococcal activities of sulopenem and other drugs” (2009)
In brackets after ≈: the same amount, converted by molar mass.

Legend:
Format in all cases: functional
Streptococcus pneumoniae [1] = experiment: Antimicrobial activity against Streptococcus pneumoniae isolate 2688 by agar dilution method
Procedure, shortened: (§1)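 Agar dilution MIC on Mueller-Hinton agar with 5% sheep blood, inocula 10^4 CFU/spot; amoxicillin-clavulanate combined 1:2; S. pneumoniae ATCC 49619 quality control each run.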

Streptococcus pneumoniae [2] = experiment: Antimicrobial activity against Streptococcus pneumoniae isolate 3282 by agar dilution method
Streptococcus pneumoniae [3] = experiment: Antimicrobial activity against Streptococcus pneumoniae isolate 1147 by agar dilution method; procedure, shortened: as §1
Streptococcus pneumoniae [4] = experiment: Antimicrobial activity against Streptococcus pneumoniae isolate 4747 by agar dilution method; procedure, shortened: as §1
Streptococcus pneumoniae [5] = experiment: Antimicrobial activity against Streptococcus pneumoniae 9 by time-kill analysis
Procedure, shortened: (§2)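 Time-kill in cation-adjusted Mueller-Hinton broth with 5% lysed horse blood; inocula 5 × 105 to 5 × 10^6 CFU/ml; drugs at MIC, 2× and 4× MIC; 35°C shaking water bath; viable counts at 0, 3, 6, 12 and 24 h. Bactericidal if ≥3 log10 CFU/ml (99.9%) reduction from original inoculum; 90% and 99% killing also scored.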

Streptococcus pneumoniae [6] = experiment: Antimicrobial activity against Streptococcus pneumoniae 19A by agar dilution method; procedure, shortened: as §1
Streptococcus pneumoniae [7] = experiment: Antimicrobial activity against Streptococcus pneumoniae isolate 1146 by agar dilution method; procedure, shortened: as §1
Streptococcus pneumoniae [8] = experiment: Antimicrobial activity against Streptococcus pneumoniae isolate 3455 by agar dilution method
Streptococcus pneumoniae [9] = experiment: Antimicrobial activity against Streptococcus pneumoniae 11 by time-kill analysis
Procedure, shortened: as §2, with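 “12,” for “12 and”, “=” for “if”, “drop” for “reduction”, “90%/99%/99.9%” for “90% and 99%”, “scored per strain.” for “also scored.”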

Streptococcus pneumoniae [10] = experiment: Antimicrobial activity against Streptococcus pneumoniae isolate 3412 by agar dilution method; procedure, shortened: as §1
Streptococcus pneumoniae [11] = experiment: Antimicrobial activity against Streptococcus pneumoniae isolate 3346 by agar dilution method
Streptococcus pneumoniae [12] = experiment: Antimicrobial activity against Streptococcus pneumoniae isolate 3263 by agar dilution method
Streptococcus pneumoniae [13] = experiment: Antimicrobial activity against Streptococcus pneumoniae isolate 1394 by agar dilution method
Streptococcus pneumoniae [14] = experiment: Antimicrobial activity against Streptococcus pneumoniae 2 by time-kill analysis
Procedure, shortened: as §2, with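 “12,” for “12 and”, “=” for “if”, “drop” for “reduction”, “90%/99%/99.9%” for “90% and 99%”, “scored per strain.” for “also scored.”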

Streptococcus pneumoniae [15] = experiment: Antimicrobial activity against Streptococcus pneumoniae 8 by time-kill analysis
Procedure, shortened: as §2, with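 “12,” for “12 and”, “=” for “if”, “drop” for “reduction”, “90%/99%/99.9%” for “90% and 99%”, “scored per strain.” for “also scored.”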

Streptococcus pneumoniae [16] = experiment: Antimicrobial activity against penicillin-intermediate Streptococcus pneumoniae by agar dilution method
Streptococcus pneumoniae [17] = experiment: Antimicrobial activity against Streptococcus pneumoniae 6 by time-kill analysis
Procedure, shortened: as §2, with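 “12,” for “12 and”, “=” for “if”, “drop” for “reduction”, “90%/99%/99.9%” for “90% and 99%”, “scored per strain.” for “also scored.”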

Streptococcus pneumoniae [18] = experiment: Antimicrobial activity against Streptococcus pneumoniae isolate 3260 by agar dilution method
Streptococcus pneumoniae [19] = experiment: Antimicrobial activity against Streptococcus pneumoniae isolate 37 by agar dilution method; procedure, shortened: as §1
Streptococcus pneumoniae [20] = experiment: Antimicrobial activity against Streptococcus pneumoniae isolate 3374 by agar dilution method; procedure, shortened: as §1
Streptococcus pneumoniae [21] = experiment: Antimicrobial activity against penicillin-resistant Streptococcus pneumoniae by agar dilution method; procedure, shortened: as §1
Streptococcus pneumoniae [22] = experiment: Antimicrobial activity against Streptococcus pneumoniae isolate 33 by agar dilution method; procedure, shortened: as §1
Streptococcus pneumoniae [23] = experiment: Antimicrobial activity against Streptococcus pneumoniae isolate 1564 by agar dilution method
Streptococcus pneumoniae [24] = experiment: Antimicrobial activity against Streptococcus pneumoniae isolate 3791 by agar dilution method; procedure, shortened: as §1
Streptococcus pneumoniae [25] = experiment: Antimicrobial activity against Streptococcus pneumoniae isolate 2617 by agar dilution method; procedure, shortened: as §1
Streptococcus pneumoniae [26] = experiment: Antimicrobial activity against Streptococcus pneumoniae 3 by time-kill analysis
Procedure, shortened: as §2, with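 “12,” for “12 and”, “=” for “if”, “drop” for “reduction”, “90%/99%/99.9%” for “90% and 99%”, “scored per strain.” for “also scored.”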

Streptococcus pneumoniae [27] = experiment: Antimicrobial activity against Streptococcus pneumoniae isolate 1384 by agar dilution method; procedure, shortened: as §1
Streptococcus pneumoniae [28] = experiment: Antimicrobial activity against Streptococcus pneumoniae isolate 2880 by agar dilution method; procedure, shortened: as §1
Streptococcus pneumoniae [29] = experiment: Antimicrobial activity against Streptococcus pneumoniae isolate 3587 by agar dilution method
Streptococcus pneumoniae [30] = experiment: Antimicrobial activity against Streptococcus pneumoniae 4 by time-kill analysis
Procedure, shortened: as §2, with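 “12,” for “12 and”, “=” for “if”, “drop” for “reduction”, “90%/99%/99.9%” for “90% and 99%”, “scored per strain.” for “also scored.”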

Streptococcus pneumoniae [31] = experiment: Antimicrobial activity against Streptococcus pneumoniae isolate 3458 by agar dilution method
Streptococcus pneumoniae [32] = experiment: Antimicrobial activity against Streptococcus pneumoniae isolate 3681 by agar dilution method; procedure, shortened: as §1
Streptococcus pneumoniae [33] = experiment: Antimicrobial activity against Streptococcus pneumoniae 5 by time-kill analysis; procedure, shortened: as §2
Streptococcus pneumoniae [34] = experiment: Antimicrobial activity against Streptococcus pneumoniae 10 by time-kill analysis
Procedure, shortened: as §2, with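 “12,” for “12 and”, “=” for “if”, “drop” for “reduction”, “90%/99%/99.9%” for “90% and 99%”, “scored per strain.” for “also scored.”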

Streptococcus pneumoniae [35] = experiment: Antimicrobial activity against Streptococcus pneumoniae isolate 2686 by agar dilution method; procedure, shortened: as §1
Streptococcus pneumoniae [36] = experiment: Antimicrobial activity against Streptococcus pneumoniae 7 by time-kill analysis
Procedure, shortened: as §2, with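 “12,” for “12 and”, “=” for “if”, “drop” for “reduction”, “90%/99%/99.9%” for “90% and 99%”, “scored per strain.” for “also scored.”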

Streptococcus pneumoniae [37] = experiment: Antimicrobial activity against Streptococcus pneumoniae isolate 1055 by agar dilution method
Streptococcus pneumoniae [38] = experiment: Antimicrobial activity against Streptococcus pneumoniae isolate 1424 by agar dilution method; procedure, shortened: as §1
Streptococcus pneumoniae [39] = experiment: Antimicrobial activity against penicillin-susceptible Streptococcus pneumoniae by agar dilution method
Streptococcus pneumoniae [40] = experiment: Antimicrobial activity against Streptococcus pneumoniae isolate 1397 by agar dilution method; procedure, shortened: as §1
Streptococcus pneumoniae [41] = experiment: Antimicrobial activity against Streptococcus pneumoniae isolate 2874 by agar dilution method; procedure, shortened: as §1
Streptococcus pneumoniae [42] = experiment: Antimicrobial activity against Streptococcus pneumoniae 1 by time-kill analysis; procedure, shortened: as §2
Streptococcus pneumoniae [43] = experiment: Antimicrobial activity against Streptococcus pneumoniae isolate 4755 by agar dilution method; procedure, shortened: as §1
Streptococcus pneumoniae [44] = experiment: Antimicrobial activity against Streptococcus pneumoniae isolate 3481 by agar dilution method; procedure, shortened: as §1
Streptococcus pneumoniae [45] = experiment: Antimicrobial activity against Streptococcus pneumoniae isolate 3275 by agar dilution method; procedure, shortened: as §1
Streptococcus pneumoniae [46] = experiment: Antimicrobial activity against Streptococcus pneumoniae isolate 24 by agar dilution method
Streptococcus pneumoniae [47] = experiment: Antimicrobial activity against Streptococcus pneumoniae 12 by time-kill analysis
Procedure, shortened: as §2, with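 “12,” for “12 and”, “=” for “if”, “drop” for “reduction”, “90%/99%/99.9%” for “90% and 99%”, “scored per strain.” for “also scored.”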

CO/N=C(\C(=O)N[C@@H]1C(=O)N2C(C(=O)O)=C(CSc3nc(=O)c(O)nn3C)CS[C@H]12)c1csc(N)n1 [CEFTRIAXONE]
MIC (Streptococcus pneumoniae [1]): 4 µg/mL (≈ 7.21 µM)
MIC (Streptococcus pneumoniae [2]): 0.5 µg/mL (≈ 0.902 µM)
MIC (Streptococcus pneumoniae [3]): 2 µg/mL (≈ 3.61 µM)
MIC (Streptococcus pneumoniae [4]): 2 µg/mL (≈ 3.61 µM)
MIC (Streptococcus pneumoniae [5]): 0.12 µg/mL (≈ 0.216 µM)
MIC50 (Streptococcus pneumoniae [6]): 2 µg/mL (≈ 3.61 µM)
MIC90 (Streptococcus pneumoniae [6]): 2 µg/mL (≈ 3.61 µM)
MIC (Streptococcus pneumoniae [7]): 2 µg/mL (≈ 3.61 µM)
MIC (Streptococcus pneumoniae [8]): 1 µg/mL (≈ 1.8 µM)
MIC (Streptococcus pneumoniae [9]): 4 µg/mL (≈ 7.21 µM)
MIC (Streptococcus pneumoniae [10]): 2 µg/mL (≈ 3.61 µM)
MIC (Streptococcus pneumoniae [11]): 1 µg/mL (≈ 1.8 µM)
MIC (Streptococcus pneumoniae [12]): 1 µg/mL (≈ 1.8 µM)
MIC (Streptococcus pneumoniae [13]): 4 µg/mL (≈ 7.21 µM)
MIC (Streptococcus pneumoniae [14]): 0.016 µg/mL (≈ 0.0289 µM)
MIC (Streptococcus pneumoniae [15]): 2 µg/mL (≈ 3.61 µM)
MIC50 (Streptococcus pneumoniae [16]): 0.125 µg/mL (≈ 0.225 µM)
MIC90 (Streptococcus pneumoniae [16]): 1 µg/mL (≈ 1.8 µM)
MIC (Streptococcus pneumoniae [17]): 0.12 µg/mL (≈ 0.216 µM)
MIC (Streptococcus pneumoniae [18]): 0.5 µg/mL (≈ 0.902 µM)
MIC (Streptococcus pneumoniae [19]): 2 µg/mL (≈ 3.61 µM)
MIC (Streptococcus pneumoniae [20]): 1 µg/mL (≈ 1.8 µM)
MIC50 (Streptococcus pneumoniae [21]): 1 µg/mL (≈ 1.8 µM)
MIC90 (Streptococcus pneumoniae [21]): 2 µg/mL (≈ 3.61 µM)
MIC (Streptococcus pneumoniae [22]): 1 µg/mL (≈ 1.8 µM)
MIC (Streptococcus pneumoniae [23]): > 8 µg/mL
MIC (Streptococcus pneumoniae [24]): 1 µg/mL (≈ 1.8 µM)
MIC (Streptococcus pneumoniae [25]): 1 µg/mL (≈ 1.8 µM)
MIC (Streptococcus pneumoniae [26]): 0.25 µg/mL (≈ 0.451 µM)
MIC (Streptococcus pneumoniae [27]): 2 µg/mL (≈ 3.61 µM)
MIC (Streptococcus pneumoniae [28]): 0.5 µg/mL (≈ 0.902 µM)
MIC (Streptococcus pneumoniae [29]): 1 µg/mL (≈ 1.8 µM)
MIC (Streptococcus pneumoniae [30]): 4 µg/mL (≈ 7.21 µM)
MIC (Streptococcus pneumoniae [31]): 1 µg/mL (≈ 1.8 µM)
MIC (Streptococcus pneumoniae [32]): 1 µg/mL (≈ 1.8 µM)
MIC (Streptococcus pneumoniae [33]): 4 µg/mL (≈ 7.21 µM)
MIC (Streptococcus pneumoniae [34]): 0.12 µg/mL (≈ 0.216 µM)
MIC (Streptococcus pneumoniae [35]): 2 µg/mL (≈ 3.61 µM)
MIC (Streptococcus pneumoniae [36]): 2 µg/mL (≈ 3.61 µM)
MIC (Streptococcus pneumoniae [37]): 1 µg/mL (≈ 1.8 µM)
MIC (Streptococcus pneumoniae [38]): 4 µg/mL (≈ 7.21 µM)
MIC50 (Streptococcus pneumoniae [39]): 0.03 µg/mL (≈ 0.0541 µM)
MIC90 (Streptococcus pneumoniae [39]): 0.06 µg/mL (≈ 0.108 µM)
MIC (Streptococcus pneumoniae [40]): 4 µg/mL (≈ 7.21 µM)
MIC (Streptococcus pneumoniae [41]): 2 µg/mL (≈ 3.61 µM)
MIC (Streptococcus pneumoniae [42]): 0.03 µg/mL (≈ 0.0541 µM)
MIC (Streptococcus pneumoniae [43]): 2 µg/mL (≈ 3.61 µM)
MIC (Streptococcus pneumoniae [44]): 2 µg/mL (≈ 3.61 µM)
MIC (Streptococcus pneumoniae [45]): 0.25 µg/mL (≈ 0.451 µM)
MIC (Streptococcus pneumoniae [46]): 2 µg/mL (≈ 3.61 µM)
MIC (Streptococcus pneumoniae [47]): 1 µg/mL (≈ 1.8 µM)
